The structures appear in SMILES notation. Peptide text beside a SMILES is read from it. * marks the point of attachment. X5 = Cc1ccc(CC[C@H](N*)B2O[C@@H]3C[C@@H]4C[C@@H](C4(C)C)[C@]3(C)O2)c(C)c1; X7 = Cc1ccc(C)c(CC[C@H](N*)B2O[C@@H]3C[C@@H]4C[C@@H](C4(C)C)[C@]3(C)O2)c1; X2 = Cc1ccccc1CC[C@H](N*)B1O[C@@H]2C[C@@H]3C[C@@H](C3(C)C)[C@]2(C)O1

One assay concerns the target NS3 (Hepatitis C virus, UniProt A3EZJ3). The assay is described as follows: Inhibitory concentration against Hepatitis C virus NS3 protease. More on the design: species or system Hepacivirus hominis. In short, it runs like this: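 Continuous fluorescence assay with 4 nM NS3 protease plus NS4A cofactor peptide, in 50 mM Tris pH 7.0, 5 mM DTT, 50% glycerol, 2% CHAPS. Serially diluted inhibitors, given as boronic acid pinanediol esters, were preincubated with enzyme for 15 min. The reaction was started with the FRET ester substrate Ac-DED(EDANS)EEAbuψ[COO]ASK(DABCYL)-NH2 at ambient temperature and read at excitation 360 nm, emission 530 nm.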
What is called IC50 is the concentration that inhibits the measured activity by half. Higher therefore signals a need for much substance. As for `Cc1ccccc1CC[C@H](NC(=O)[C@@H]1CCCN1C(=O)[C@@H](NC(=O)[C@@H](NC(=O)[C@H](CCC(=O)O)NC(=O)[C@@H](N)CC(=O)O)C(C)C)C(C)C)B1O[C@@H]2C[C@@H]3C[C@@H](C3(C)C)[C@]2(C)O1` (H-DEVVP-X2), the IC50 amounted to 820 nM. The same measure, in the same setting: with `Cc1ccc(CC[C@H](NC(=O)[C@@H]2CCCN2C(=O)[C@@H](NC(=O)[C@@H](NC(=O)[C@H](CCC(=O)O)NC(=O)[C@@H](N)CC(=O)O)C(C)C)C(C)C)B2O[C@@H]3C[C@@H]4C[C@@H](C4(C)C)[C@]3(C)O2)c(C)c1` (H-DEVVP-X5) the figure was 530 nM; with `Cc1ccc(C)c(CC[C@H](NC(=O)[C@@H]2CCCN2C(=O)[C@@H](NC(=O)[C@@H](NC(=O)[C@H](CCC(=O)O)NC(=O)[C@@H](N)CC(=O)O)C(C)C)C(C)C)B2O[C@@H]3C[C@@H]4C[C@@H](C4(C)C)[C@]3(C)O2)c1` (H-DEVVP-X7), 1000 nM.

For another assay, the target named is T1, Neutrophil elastase (Homo sapiens, UniProt P08246).
T1 sequence (P08246 whole entry): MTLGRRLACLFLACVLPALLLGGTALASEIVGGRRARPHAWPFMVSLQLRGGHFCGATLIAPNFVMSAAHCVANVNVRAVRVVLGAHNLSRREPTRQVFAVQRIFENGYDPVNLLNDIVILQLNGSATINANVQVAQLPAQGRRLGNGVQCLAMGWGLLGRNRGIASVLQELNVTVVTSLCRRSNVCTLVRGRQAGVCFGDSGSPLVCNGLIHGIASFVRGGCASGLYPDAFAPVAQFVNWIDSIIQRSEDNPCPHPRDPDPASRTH
The assay is described as follows: Inhibitory concentration against Human leukocyte Elastase. The gist of the method:
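Human neutrophil elastase (stock 1 mg/mL in PBS with 10% glycerol) with MeO-Suc-Ala-Ala-Pro-Val-p-nitroanilide substrate in PBS at room temperature, DMSO ≤2%. Inhibitors were tested as pinanediol esters. Substrate hydrolysis was followed at 405 nm to derive kinetic parameters.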
For `COc1ccc(CC[C@H](NC(=O)[C@H]2CCCN2C(=O)[C@@H](NC(=O)[C@@H](NC(=O)[C@H](CCC(=O)O)NC(=O)[C@@H](N)CC(=O)O)C(C)C)C(C)C)B2O[C@@H]3C[C@@H]4C[C@@H](C4(C)C)[C@]3(C)O2)cc1`, it took 560 nM to reach half-maximal inhibition (IC50). `CC(C)[C@H](NC(=O)[C@H](CCC(=O)O)NC(=O)[C@@H](N)CC(=O)O)C(=O)N[C@H](C(=O)N1CCC[C@@H]1C(=O)N[C@@H](CCc1ccc(C(F)(F)F)cc1)B1O[C@@H]2C[C@@H]3C[C@@H](C3(C)C)[C@]2(C)O1)C(C)C` had an IC50 of 1800 nM. In turn, `CC(C)[C@H](NC(=O)[C@H](CCC(=O)O)NC(=O)[C@@H](N)CC(=O)O)C(=O)N[C@H](C(=O)N1CCC[C@@H]1C(=O)N[C@@H](CCc1ccc(C2CCCCC2)cc1)B1O[C@@H]2C[C@@H]3C[C@@H](C3(C)C)[C@]2(C)O1)C(C)C` showed a concentration for half-maximal inhibition (IC50) of 400 nM. Turning to `CC(C)[C@H](NC(=O)[C@H](CCC(=O)O)NC(=O)[C@@H](N)CC(=O)O)C(=O)N[C@H](C(=O)N1CCC[C@@H]1C(=O)N[C@@H](CCc1ccc(Br)cc1)B1O[C@@H]2C[C@@H]3C[C@@H](C3(C)C)[C@]2(C)O1)C(C)C`, the midpoint of inhibition, the IC50, lay at 1600 nM.

The compound `CC(C)[C@H](NC(=O)[C@H](CCC(=O)O)NC(=O)[C@@H](N)CC(=O)O)C(=O)N[C@H](C(=O)N1CCC[C@@H]1C(=O)N[C@@H](CCc1ccccc1)B1O[C@@H]2C[C@@H]3C[C@@H](C3(C)C)[C@]2(C)O1)C(C)C` displayed a half-inhibitory concentration (IC50) of 3500 nM. `CC(C)[C@H](NC(=O)[C@H](CCC(=O)O)NC(=O)[C@@H](N)CC(=O)O)C(=O)N[C@H](C(=O)N1CCC[C@@H]1C(=O)N[C@@H](CCc1ccc(O)cc1)B1O[C@@H]2C[C@@H]3C[C@@H](C3(C)C)[C@]2(C)O1)C(C)C` showed a 50% inhibitory concentration (IC50) of 900 nM. As for `CC(C)c1ccc(CC[C@H](NC(=O)[C@H]2CCCN2C(=O)[C@@H](NC(=O)[C@@H](NC(=O)[C@H](CCC(=O)O)NC(=O)[C@@H](N)CC(=O)O)C(C)C)C(C)C)B2O[C@@H]3C[C@@H]4C[C@@H](C4(C)C)[C@]3(C)O2)cc1`, half-maximal inhibition (IC50) required 450 nM.

Compound `CC(C)[C@H](NC(=O)[C@H](CCC(=O)O)NC(=O)[C@@H](N)CC(=O)O)C(=O)N[C@H](C(=O)N1CCC[C@@H]1C(=O)N[C@@H](CCc1ccc(Cl)cc1)B1O[C@@H]2C[C@@H]3C[C@@H](C3(C)C)[C@]2(C)O1)C(C)C` displayed a half-maximal inhibitory concentration (IC50) of 1400 nM. Turning to `CC(C)[C@H](NC(=O)[C@H](CCC(=O)O)NC(=O)[C@@H](N)CC(=O)O)C(=O)N[C@H](C(=O)N1CCC[C@@H]1C(=O)N[C@@H](CCc1ccc(C(C)(C)C)cc1)B1O[C@@H]2C[C@@H]3C[C@@H](C3(C)C)[C@]2(C)O1)C(C)C`, the IC50 came to 340 nM. In the case of `CC(C)[C@H](NC(=O)[C@H](CCC(=O)O)NC(=O)[C@@H](N)CC(=O)O)C(=O)N[C@H](C(=O)N1CCC[C@@H]1C(=O)N[C@@H](CCc1ccc(Oc2ccccc2)cc1)B1O[C@@H]2C[C@@H]3C[C@@H](C3(C)C)[C@]2(C)O1)C(C)C`, the half-inhibitory concentration (IC50) worked out at 220 nM. `CC(C)[C@H](NC(=O)[C@H](CCC(=O)O)NC(=O)[C@@H](N)CC(=O)O)C(=O)N[C@H](C(=O)N1CCC[C@@H]1C(=O)N[C@@H](CCCCc1ccccc1)B1O[C@@H]2C[C@@H]3C[C@@H](C3(C)C)[C@]2(C)O1)C(C)C` had an IC50 of 400 nM. `CC[C@H](NC(=O)[C@H]1CCCN1C(=O)[C@@H](NC(=O)[C@@H](NC(=O)[C@H](CCC(=O)O)NC(=O)[C@@H](N)CC(=O)O)C(C)C)C(C)C)B1O[C@@H]2C[C@@H]3C[C@@H](C3(C)C)[C@]2(C)O1` came in with an IC50 of 20 nM. Same read-out and setting: with `Cc1ccc(CC[C@H](NC(=O)[C@H]2CCCN2C(=O)[C@@H](NC(=O)[C@@H](NC(=O)[C@H](CCC(=O)O)NC(=O)[C@@H](N)CC(=O)O)C(C)C)C(C)C)B2O[C@@H]3C[C@@H]4C[C@@H](C4(C)C)[C@]3(C)O2)cc1` the figure was 5000 nM; with `CC(C)C[C@H](NC(=O)[C@H]1CCCN1C(=O)[C@@H](NC(=O)[C@@H](NC(=O)[C@H](CCC(=O)O)NC(=O)[C@@H](N)CC(=O)O)C(C)C)C(C)C)B1O[C@@H]2C[C@@H]3C[C@@H](C3(C)C)[C@]2(C)O1`, 60 nM.

Values taken from ChEMBL document CHEMBL1135850, “P1 Phenethyl peptide boronic acid inhibitors of HCV NS3 protease” (Bioorg Med Chem Lett, 2002).
